# Compound activity: PubChem, The Scripps Research Institute Molecular Screening Center
# TAAR1 ag: human TAAR1 agonists, primary screen, Fluo-8 calcium fluorescence, CHO RD-HGA16 cells; vehicle wells 0%, saturating PEA agonist 100%; activation, % at 3 µM; hit rate 0.99% among 360,000;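 active = activation above the mean activation of all test compounds in the run plus 3 SD, cut at about 38% in these data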
#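 Test system: RD-HGA16 (CHO) cells co-expressing Gα16 and hTAAR1 | Doses: Single dose, 3 µM | Schedule: 17-24 h seeding, 75 min 37 °C dye, 30 min RT | Evaluation: % activation from peak over basal fluorescence ratio, DMSO-to-PEA scaled | Technique: Kinetic Fluo-8 calcium fluorescence | Benchmarks: Low control DMSO, high control PEA (EC100)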
# CHO parental Ca: ATP-evoked calcium signal inhibitors, parental CHO, primary screen, counter-screen for OX1R antagonist project, cell-based, fluorescence, Fluo-8 calcium dye; parental CHO-K1, ATP-induced calcium, Fluo-8 fluorescence; hit rate 0.63% among 330,000; inhibition, % at 5.6 µM;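 active = inhibition above that plate's mean sample inhibition plus 3 SD, cut at about 26% in these data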;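 note: 0% = ATP-challenged DMSO wells and 100% = DMSO wells without ATP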
#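 test system = CHO parental line | reagent = ATP stimulus | measured by = intracellular calcium via Fluo-8 no-wash fluorescent dye | control set = ATP and no-ATP DMSO wells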
# GPR7 antagonist: GPR7 receptor antagonists, primary screen, cell-based, fluorescence, single concentration; Neuropeptides B/W receptor type 1 (Homo sapiens), P48145; GPR7-expressing cells, fluorescence antagonist assay; inhibition, % at 4.4 µM; hit rate 1.1% among 290,000; AID 1861, 2009; in the data active = inhibition above about 16%, passing the limit was not always enough;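 note: cells stimulated with the agonist NPW; 0% = agonist with vehicle and 100% = vehicle without agonist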
# OX1R antag-1: OX1R (HCRTR1) antagonists, primary screen, fluorescence, CHO/OX1R cells, Fluo-8 calcium, orexin A; Orexin/Hypocretin receptor type 1 (Homo sapiens), O43613; inhibition, % at 5 µM; Fluo-8 calcium fluorescence; hit rate 0.43% among 330,000;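 active = inhibition above its plate's threshold, mean inhibition of all tested compounds on the plate plus 3 SD, cut at about 37% in these data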;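 note: 0% = orexin A challenge wells and 100% = SB-334867-A antagonist wells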
# Target sequence (O43613 whole entry, looked up): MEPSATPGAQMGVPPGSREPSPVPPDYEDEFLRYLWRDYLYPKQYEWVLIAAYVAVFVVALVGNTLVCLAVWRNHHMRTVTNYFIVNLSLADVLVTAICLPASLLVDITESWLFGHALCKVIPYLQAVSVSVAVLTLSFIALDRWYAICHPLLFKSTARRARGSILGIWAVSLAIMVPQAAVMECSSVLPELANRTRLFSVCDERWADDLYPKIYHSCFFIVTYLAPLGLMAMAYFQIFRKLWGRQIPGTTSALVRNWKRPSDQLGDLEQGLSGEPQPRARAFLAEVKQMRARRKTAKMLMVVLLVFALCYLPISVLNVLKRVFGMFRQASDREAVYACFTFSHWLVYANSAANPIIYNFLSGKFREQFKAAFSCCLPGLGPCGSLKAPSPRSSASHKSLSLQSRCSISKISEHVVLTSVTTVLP
# TAAR1 antagonist: human TAAR1 antagonists, primary screen, Fluo-8 calcium fluorescence, CHO RD-HGA16 cells; Trace amine-associated receptor 1 (Homo sapiens), Q96RJ0; hit rate 1.5% among 360,000; AID 624466, 2012; inhibition, % at 3 µM; antagonist;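 active = inhibition above a per-plate cutoff, the mean inhibition of test compounds on that plate plus 3 SD, cut at about 49% in these data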;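 note: 0% = DMSO plus EC80 beta-PEA response and 100% = DMSO alone without agonist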
#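 Test system: CHO RD-HGA16 cells bearing hTAAR1 | Reagent: β-PEA, EC80 | Compound dosing: 3 µM, single point | Schedule: Dye loading 75 min at 37 °C, then 30 min room temperature | Signal: Calcium fluorescence with Fluo-8 | Evaluation: Percent inhibition of PEA-evoked calcium signal, max/basal emission ratio | Control set: DMSO-only wells and EC80 β-PEA-stimulated wells | Repeats: Singlicate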
# OX1R antag-2: antagonists of human orexin 1 receptor (OX1R); OX1R-expressing cells, FRET antagonist read-out; hit rate 1.8% among 330,000; AID 485270, 2010; inhibition, % at 6.6 µM; Orexin/Hypocretin receptor type 1 (Homo sapiens), O43613; in the data active = inhibition mostly above about 38%, no sharp cut-off; inactive = mostly below about 40%;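 note: 0% = agonist challenge alone and 100% = reference antagonist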
# * hit, by the source's call; · = no result shown. The list is not random: actives were taken first. Their share in the collection is about 4.5%.
SMILES,TAAR1 ag,CHO parental Ca,GPR7 antagonist,OX1R antag-1,TAAR1 antagonist,OX1R antag-2
O=C(C1CCN(S(=O)(=O)N2CCC3(CC2)OCCO3)CC1)N1CCN(Cc2ccccc2)CC1,5,-10,21*,-14,-29,8
CCOCCCn1c(=NC(C)=O)c(C(=O)OCC)cc2c(=O)n3ccccc3nc21,1,-2,-4,-7,-1,59*
O=C(Nc1cccnc1)c1cc(-c2cc(Cl)ccc2O)n[nH]1,27,-18,-1,-16,-14,67*
CC1=Nc2ccccc2/C1=C/c1sc(=N)n(-c2nccs2)c1O,·,47*,0,64*,·,41
COc1cc(/C=C/C(=O)OCC(=O)Nc2ccccc2Sc2ccc(Cl)cc2)ccc1O,1,62*,-3,28,41,34
CC(C)COc1ccc(-c2nn(-c3ccccc3)cc2C(=O)Nc2nccs2)cc1,11,39*,9,26,73*,6
FC(F)Oc1ccc(NC(=S)NCc2ccccc2)cc1Cl,6,34*,13,9,28,14
CN1CCn2cnc(C(=O)N3CCN(c4ccccc4)CC3)c2C1=O,3,·,·,·,-2,·
CCN1CCN(c2ccc(S(=O)(=O)N3CCCCC3)cc2NC(=O)c2cc3ccccc3o2)CC1,1,-18,·,-36,8,8
COc1ccc(COc2cc(-c3cccc(OC)c3)nc3ccc(NC(=O)c4ccc(OC)cc4)cc23)cc1,10,-7,5,-7,61*,21
CC1C(=O)N(Cc2cn(CCC3OCCCO3)nn2)CCS(=O)(=O)N1Cc1ccc(-c2ccc(F)cc2)cc1 (stereo unspecified),15,·,·,·,36,·
CC1(C)CC(NC(=O)c2ccc(Br)o2)CC(C)(C)N1,0,3,-5,-15,4,8
CC(=O)c1ccc(NC(=S)NCc2ccc(Cl)cc2Cl)cc1,25,40*,8,40*,26,30
COc1ccc(CN2CCNC(=O)C2CC(=O)N2CCc3ccccc3C2)c(OC)c1 (stereo unspecified),17,-30,7,-37,-7,11
CCCCNc1c(-c2ccc(SC(C)CC)cc2)nc2ccccn12 (stereo unspecified),12,87*,·,56*,96*,61
O=C1c2ccccc2[C@@H]2C[C@@H](O)[C@H](Nc3cccc4ccccc34)CCN12,1,-12,·,5,2,42*
COc1ccc(NC(=O)/C=C/c2cc(Br)ccc2OC)cc1,1,-22,2,36,12,83*
Cc1ccc(Cl)cc1N1CCN(C(=O)C2CCN(S(=O)(=O)c3c(C)nn(C)c3C)CC2)CC1,36,35*,9,25,77*,12
O=S(=O)(NCc1ccc(Cl)c(Cl)c1)c1cc(Cl)ccc1N1CC[C@@H](O)C1,4,·,·,·,22,·
NS(=O)(=O)c1ccc(CCNC(=O)COC(=O)c2ccc([N+](=O)[O-])o2)cc1,2,-9,·,-9,2,44*
O=C1NC(=S)SC1=Cc1ccc2c(c1)OCO2,2,·,·,·,-10,·
O=C(c1cc(-c2ccccc2)nc2ccccc12)N1CCN(c2ccccc2O)CC1,7,-2,5,-13,55*,8
CC(C)c1csc(CN2CCC(n3nccc3NC(=O)Cc3ccccc3)CC2)n1,6,-12,-2,-13,-12,34
CCOc1ccccc1NC(=O)C(OC(=O)c1ccccc1)c1ccccc1 (stereo unspecified),7,53*,-6,0,11,18
CSCCC(=O)N1CCC(n2nccc2NC(=O)CCCc2ccccc2)CC1,2,-25,-1,-17,-24,7
SMILES,TAAR1 ag,CHO parental Ca,GPR7 antagonist,OX1R antag-1,TAAR1 antagonist,OX1R antag-2
O=C(O)c1cc(-c2ccccc2Cl)n(-c2cccc(Cl)c2)n1,1,-8,0,13,-8,37*
CC(=O)N/C(=C/c1ccc([N+](=O)[O-])cc1)C(=O)O,1,-6,-5,-8,7,33
O=Nc1c(O)n(Cc2ccc(Cl)cc2Cl)c2ccccc12,10,87*,-2,24,-25,16
O=C(NCCc1ccccc1)C1CCCN(c2cnccn2)C1 (stereo unspecified),2,-9,-10,-12,-11,14
COCC1CCN(Cc2c(C(=O)N3CCc4ccccc4C3)nc3ccc(Cl)cn23)C1 (stereo unspecified),6,·,-13,·,-13,·
Cc1ccccc1C(=O)Nc1c(C(=O)N(CCN(C)C)Cc2ccco2)oc2ccccc12,9,-27,6,-24,11,7
Cc1ccc(NCN2C(=O)c3ccccc3C2=O)c(C)n1,1,·,·,·,-12,·
Cc1ccc(-c2cc(C(=O)Nc3cc(C)ccc3O)no2)cc1,1,-2,-17,-1,4,1
COc1ccc(CCNC(=O)c2cc3c(=O)n4ccccc4nc3n(Cc3ccco3)c2=N)cc1OC,0,-2,8,-13,6,28
CCOC(=O)CSc1nc2c(sc(=S)n2-c2ccccc2OC)c(=O)n1Cc1ccco1,6,3,20,-21,10,21
O=C(Nc1ccccc1SC(=O)c1ccccc1)c1ccccc1,16,·,·,·,15,·
COC/C=C/C1=CC2=CC(=O)C(C)(OC(=O)c3cnc4ccccc4n3)C(=O)C2=CO1 (stereo unspecified),·,6,·,-8,·,39
CCc1noc(C)c1C(=O)Nc1nc(-c2cccs2)cs1,3,-28,·,-24,-15,51*
O=C(Nc1nc(-c2cccs2)cs1)c1cc2ccccc2oc1=O,·,·,-5,·,·,·
Cc1ccc(NC(=O)C(=Cc2ccc(C(=O)O)cc2)C(=O)Nc2ccc(C)cc2C)c(C)c1,·,8,2,-10,·,12
CC(/C=N/NC(=O)c1ccc(Br)cc1)=C\c1ccccc1,0,66*,-9,1,-17,9
COc1ccc(C(CNC(=O)COc2cccc(C)c2)N2CCCC2)cc1 (stereo unspecified),-2,-24,·,-35,-3,10
O=C(c1cc(S(=O)(=O)N2CCOCC2)ccc1F)N1CCc2ccccc21,-2,-16,·,-12,-12,2
O=C(NCc1ccco1)Nc1c(Cl)cc(Cl)cc1Cl,2,·,·,·,3,·
CCCCNC(=S)N1CCN(CC)CC1,39*,4,-5,7,-35,6
